# Experimental data reported in the EternaBench riboswitch data.
# Tested on: MS2 coat protein
# Test: apparent Kd, MS2 coat protein; higher = weaker binding; RNA-MaP array; FMN 200 µM where present
# Procedure, shortened: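 Apparent Kd: the median of filtered binding-curve fits from single clusters. Designs were transcribed on Illumina sequencing-chip clusters by stalled E. coli RNA polymerase and titrated with SNAP-549-labelled MS2 coat protein from 0.7 or 1.5 nM, doubling to 3 µM, in 100 mM Tris-HCl pH 7.5, 80 mM KCl, 4 mM MgCl2, BSA, DTT, yeast tRNA and Tween-20. Each series ran without and then with constant ligand, and green signal was normalised to red-channel RNA signal and control-cluster median Fmax.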
# [1] = designed as: OFF switch for flavin mononucleotide, no ligand
# [2] = ligand present: flavin mononucleotide, designed as: OFF switch for flavin mononucleotide
# [3] = designed as: ON switch for flavin mononucleotide, no ligand
# [4] = ligand present: flavin mononucleotide, designed as: ON switch for flavin mononucleotide
Sequence,apparent Kd [1],apparent Kd [2],apparent Kd [3],apparent Kd [4]
AGCAUGUGAGGAUAUGCGGACUCCGGUAAAUCUGGAGUCCAGUAGAAGGCACAUGAGGAUCACCCAUGUGAUAA,98.3 nM,83.2 nM,–,–
AGCCAAAUAGGAUAUGCCCGGGAUAACAUGAGGAUCACCCAUGUGACCGAUUCAUGUCCUGCAGAAGGAUUUGGGA,13.2 nM,24.4 nM,–,–
AGCCAGGACGGGUGCCUGAGCGGGAGAAGGUACGAGGGAUCGUCUGGACAUGAGGAUCACCCAUGUAAGGAUAUCCCGCCUAUU,8.78 nM,18.1 nM,–,–
AGCCUAGCAGGAUAUGCUCAAGAUUACAUGAGGAUCACCCAUGUGACUGGUUGUUGUCUUGCAGAAGGGCUAGGGA,20.6 nM,46.8 nM,–,–
AGCCUGAGUCGAGGAUAUUAUGGAUCAAUUAAUACAUGAGGAUCACCCAUGUAAUUAAUUUAACAUGAGAAGGUGACUCAGGCA,–,–,11.3 nM,12.9 nM
AGCCUGCUGCGAGGAUAUCAACUAAAGGGUCCGAUUUCCGAGCGGAACAUGAGGAUCACCCAUGUUGAGAAGGCGCGAGUAUAG,25.6 nM,182 nM,–,–
AGCGAACAUGAGGAUCACCCAUGUGAAAAACAUAGAGGAUAUGUCGCAUGCGUGUAAAAGACAGAAGGCUAUCGCG,–,–,71.6 nM,33.9 nM
AGCGGAUUGUAGAAGGGUGACAUGAGGAUCACCCAUGUUCAAAUGCGAUUUACGGUAAUUGAUCCACAGGAUAUACUGUCCGAG,–,–,942 nM,266 nM
AGCGGCGCGGGCCACCGCAAAACCAGAAGGACAUGAGGAUCACCCAUGUAACAAAACAGGGCGGUGUAGGAUAUGGCAGACCCA,10.3 nM,11.8 nM,–,–
AGCGUGUAAGGAUAUACGUCGGACAGCAAAUGCUAUCCCUAGUAGAAGGUACAUGAGGAUCACCCAUGUGUCCA,22.9 nM,58.8 nM,–,–
AGCUACGUUUCGUAGCAGCUAGGUGAGGAUAUCCUUUACAUGAGGAUCACCCAUGUAUAGCCAUGGGAGAAGGCGCCUAGAAAG,–,–,181 nM,16.9 nM
AGCUACGUUUCGUAGCAGUGUCAUCGAGAAGGCCUCAUAACAUGAGGAUCACCCAUGUUAGCAUGGGAGGAUAUCGAUGAUACA,–,–,58.8 nM,24.2 nM
AGCUACGUUUCGUAGCAGUGUCAUCGAGAAGGCCUUAUUACAUGAGGAUCACCCAUGUAUGCAUGGGAGGAUAUCGAUGAUACA,–,–,13.9 nM,5.25 nM
AGCUAGUACCGAGGAUAUACAUACAUGAGGAUCACCCAUGUAUACAUGAAUUUAUGAGACUACAUGUAGAAGGCGGUACUAGCA,–,–,58.9 nM,15.9 nM
AGCUAGUCAGGAUAUACAAACAUGUCAAAAGACGUGAAGAGACAUGAGGAUCACCCAUGUAGAAGGGACUAGCA,26.6 nM,70.9 nM,–,–
AGCUAGUGAGGAUAUACGAACAUGUCAAAAGACGUGAAGGGACAUGAGGAUCACCCAUGUAGAAGGCACUAGCA,41.1 nM,139 nM,–,–
AGCUCGCGAAGAGGAUAUACAGCGGCGACCUAUCAUGAUGAGCGGGUUACAUGAGGAUCACCCAUGUAGAAGGCUUCCCGACUC,17.9 nM,52.2 nM,–,–
AGCUCGGGUGCAGGAUAUCCGCCGGAUCGCAGUGGAGAAGGGCGCCAAGCGAACAUGAGGAUCACCCAUGUAUCGGAGCCGGAC,–,–,55.6 nM,11.1 nM
AGCUGCAAUCAGAAGGAGUAGGGUACAUGAGGAUCACCCAUGUCCGAUGCUAGGAUAUGAAAGCAGACCCGUGGUACCAAUCCC,–,–,33.5 nM,7.39 nM
AGCUGGUGACAGCAUCGAGCAAAACAUGAGGAUCACCCAUGUAGAAGGCUGUACGGUUACCGUACAGAGGAUAUACAUAGCUCG,7.15 nM,10 nM,–,–
AGCUGUGGCAGAGGAUAUACCUCAAUAAUCCAUUGCAAAUAGCGAUGGACAUGAGGAUCACCCAUGUAGAAGGCUGUCUCAGCA,323 nM,733 nM,–,–

Sequence,apparent Kd [1],apparent Kd [2],apparent Kd [3],apparent Kd [4]
AGCUGUGGCCGAGGAUAUCACGAACCAUGGAAAACCAUGGAACUCAAACAUGAGGAUCACCCAUGUGAGAAGGCGGUCUCAGCA,21.1 nM,15.9 nM,–,–
AGCUGUGGCCGAGGAUAUCUAACUUCAAAUACCGACGUAUAGUCGGACAUGAGGAUCACCCAUGUAGAGAAGGCGGUCUCAGCA,16.1 nM,26.7 nM,–,–
AGCUGUGGCCGAGGAUAUCUAAUAAUCUCAACCGAAAUAUAAUCGGACAUGAGGAUCACCCAUGUAGAGAAGGCGGUCUCAGCA,36.2 nM,92.8 nM,–,–
AGCUGUGGCCGAGGAUAUCUACUAAUCCAAACCGAAAUAUAAUCGGACAUGAGGAUCACCCAUGUAGAGAAGGCGGUCUCAGCA,254 nM,410 nM,–,–
AGGAAACAUGAGGAUCACCCAUGUAAAAGGUGGUUAGGAUAUGCAAAAAGAAAAAGAAAAGCAGAAGGGACAAGAA,–,–,561 nM,635 nM
AGGAAACAUGAGGAUCACCCAUGUAAAAGGUGGUUAGGAUAUGCGAUAAUAAAAAUAAUAGCAGAAGGGACAAGAA,–,–,511 nM,432 nM
AGGAAUUUGUAGAAGGACGACUAUUAAGAUUUCGUAGGAUAUACUAUUUACAUGAGGAUCACCCAUGUUUAAAUGGAACAAUGU,8.06 nM,11.1 nM,–,–
AGGAGAAAUGUAGGAUAUGGGCGUAUAUAUGGGCAAAGCGCAUAUAUACGCCCAGAAGGACAUGAGGAUCACCCAUGUUUCCCU,12.7 nM,12.9 nM,–,–
AGGAGAAAUGUAGGAUAUGGGUAUAUAUAUGGGCAAAGCGCAUAUAUAUACCCAGAAGGACAUGAGGAUCACCCAUGUUUCCCU,12.5 nM,12.9 nM,–,–
AGGAGACAUGAGGAUCACCCAUGUGAGAAGAGGCGAGGAUAUCGAAAAAAAAAAAAAAAACGAGAAGGCGCGAGAA,–,–,71 nM,39.3 nM
AGGAGGUGAGGAUAUGCUGCUCGUCACUUGCGUGAUGAGUAGCAGAAGGCACAUGAGGAUCACCCAUGUAAAGA,117 nM,105 nM,–,–
AGGAGGUUAGGAUAUGCUGCUCGUCACUUGCGUGAUGAGUAGCAGAAGGAACAUGAGGAUCACCCAUGUAAAGA,29.7 nM,35.1 nM,–,–
AGGAGUAAAGGGAAUAACAUGAGGAUCACCCAUGUAUGGGAGAGAAGGCAUAUCGGAGGACGAUAUGAGGAUAUUUAAACUUUA,–,–,106 nM,20.5 nM
AGGAGUACAGGAUAUACAUGAGGAUCACCCAUGUGAGAAUUAAGUGGCGUACCACAAAGUAGAAGGGUACUCCA,50.5 nM,198 nM,–,–
AGGGUAUGAACAUGAGGAUCACCCAUGUAAACGGAAACGAAUGAGGAUAUCGAUAGCAAAGCUAUCGAGAAGGCAUGGGACCCU,–,–,286 nM,49.1 nM
AGGGUGUCGCUCAAUAACAUGAGGAUCACCCAUGUGCAUUAGAGAAGGGACCCGGGCGCGUGGAGUCAGGAUAUCUAUCUGCCA,34.4 nM,30 nM,–,–
AGGUAACAUGAGGAUCACCCAUGUCAGGAUAUCAGUAAGAUGAGAAUAGAGUAGAGUAUGAGAAGGGACUAUAU,43.6 nM,32.3 nM,–,–
AGGUAAGAGUUAAUUGUGACGGUGAGAAGGCAAAUGGUUGUGAUUAACAUGAGGAUCACCCAUGUUGAGGAUAUCACCACCAUC,29.5 nM,137 nM,–,–
AGGUACAUCAUAGGAUAUCGUGUGUAAACAUGAGGAUCACCCAUGUCAUCCGAGAGUAUAUCGACCGAGAAGGGUGAUGUACCU,–,–,22 nM,32.5 nM
AGGUACUAGGGAGGAUAUGGGAAGAUACAUGAGGAUCACCCAUGUUUAAGAAUGCCGAGAGGCAACUAGAAGGCCCUAGUACCU,–,–,454 nM,19.8 nM
AGGUCAACCACAGGAUAUGGCUAGCAUAGCUAGCCAGAAGGGUGGUCAUUUCCAUGUAAAUACAUGAGGAUCACCCAUGUAUCC,–,–,126 nM,41.1 nM
